In PubChem BioAssay AID463210 (The Scripps Research Institute Molecular Screening Center, 2010):
About 300 (0.091%) of roughly 330,000 compounds were called active.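 How the source made its calls: active means percent activation above the screen-wide mean plus 3 SD (cut at about 25% in these data); inactive means the rest.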 The sample as a whole holds a higher share of actives than the screen did.

Biological target: Caspase-7 (Homo sapiens) (UniProt P55210)
Assay: activation of procaspase-7 enzyme – biochemical, absorbance, HTS, human, counter-screen for procaspase-3 activator project, primary screen (AID 463210)
Details: recombinant procaspase-7, Ac-DEVD-pNA absorbance 405 nm; at 8.5 µM; stronger effect = higher value; D23A/D198A/D206A triple mutant, cannot self-cleave; scale: DMSO 0, 5 µM enzyme 100
Summary of the method: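 Assay system: Uncleavable procaspase-7 mutant enzyme | Input: 2 µM procaspase-7 mutant as dispensed | Timing: 1 h compound preincubation, 2 h substrate cleavage, 25 °C | Repeats: One well per compound | Control set: DMSO wells as 0%, DMSO with 5 µM added PC-7 as 100% | Technique: Epi-absorbance of released pNA at 405 nm, two timepoints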

Caspase-7 (Homo sapiens), sequence (P55210 whole entry D23A/D198A/D206A): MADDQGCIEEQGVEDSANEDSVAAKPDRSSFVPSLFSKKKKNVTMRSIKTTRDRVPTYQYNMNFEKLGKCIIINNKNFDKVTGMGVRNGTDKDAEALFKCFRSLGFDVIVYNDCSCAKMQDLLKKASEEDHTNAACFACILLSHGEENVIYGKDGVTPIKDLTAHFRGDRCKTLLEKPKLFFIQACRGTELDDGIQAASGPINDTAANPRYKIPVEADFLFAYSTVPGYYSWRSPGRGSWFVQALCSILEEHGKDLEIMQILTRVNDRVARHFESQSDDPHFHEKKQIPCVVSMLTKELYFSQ

| Compound | activation |
| --- | --- |
| Cn1cc(S(=O)(=O)NC(c2ccccc2)c2ccccc2)c(=O)n(C)c1=O | 8.63% (inactive) |
| CCn1c(O)c2ccc(C(=O)N=NC(=O)c3cccnc3)cc2c1O | -2.1% (inactive) |
| Cc1cccc(N2CC(C)Cn3c2nc2c3c(=O)n(CC(=O)OCc3ccccc3)c(=O)n2C)c1 (stereo not given) | 1.17% (inactive) |
| O=C(COc1ccccc1Cl)N1N=C(c2cccs2)CC1c1ccco1 (stereo not given) | -20% (inactive) |
| Cc1ccc(S(=O)(=O)NCCC(=O)OCC(=O)N(C)c2ccccc2)cc1 | 1.61% (inactive) |
| Nc1cccc2c1C(=O)N(Cc1nnc(-c3ccccc3Br)o1)C2=O | 64.5% (active) |
| COc1ccc(C(CC(=O)N2CCN(c3ccccc3)CC2)c2c(O)cc(OC)cc2OC)cc1 (stereo not given) | 5.61% (inactive) |
| COC(=O)c1ccc(CN2CCN(CCCc3ccccc3)C(CCO)C2)cc1 (stereo not given) | 2.25% (inactive) |
| CC(OC(=O)c1ccc2noc(-c3ccccc3)c2c1)C(N)=O (stereo not given) | -10.9% (inactive) |
| O=[N+]([O-])c1cc(Cl)cc(/C=N/NC(=S)Nc2cc(S(=O)(=O)N3CCOCC3)ccc2Cl)c1O | -6.79% (inactive) |
| CN(CC(=O)Nc1ccccc1Cl)C(=O)c1ccccc1SCC(=O)N1CCCC1 | 5.38% (inactive) |
| CCC(CC)NC(=O)CSc1nnc(-c2c[nH]c3ccccc23)o1 | -2.98% (inactive) |
| O=C(CCn1nnc2ccccc2c1=O)N[C@@H](Cc1c[nH]c2ccccc12)C(=O)O | 9.07% (inactive) |
| COc1ccc(C(O)(C2CCCCC2)C(CN2CCCC2)c2ccccc2)cc1 (stereo not given) | 0.02% (inactive) |
| CC(CCc1ccccc1)NC(=O)COC(=O)c1ccc(F)cc1 (stereo not given) | 4.27% (inactive) |
| Cc1ccccc1NC(=O)CSC1=NCCN1 | 9.38% (inactive) |
| S=C(Nc1ccc(Br)cc1)NC1CCN(Cc2ccccc2)CC1 | -4.11% (inactive) |
| O=C(NC1CCCC1)C(c1ccco1)N(C(=O)c1csnn1)c1ccccc1 (stereo not given) | 6.3% (inactive) |
| CCOc1ccc2c(c1)c(=O)c(S(=O)(=O)c1ccc(C)cc1)cn2CC | -6.47% (inactive) |
| COc1ccc(CNS(=O)(=O)c2cc(-c3cc(C)no3)ccc2C(C)C)cc1 | 7.17% (inactive) |
| O=C(NCCS(=O)(=O)N1CCN(c2ccccc2F)CC1)c1ccc(Br)o1 | 10.8% (inactive) |
| CC(C(=O)NCC1CCCCC1)N(C)Cc1cccc(Cl)c1 (stereo not given) | -2.02% (inactive) |
| CCOc1cc(C(=O)OCC(=O)Nc2cccc(C)c2)ccc1OCC(=O)N1CCOCC1 | 15.3% (inactive) |

| Compound | activation |
| --- | --- |
| O=C(O)c1cc(S(=O)(=O)NC2CCCc3ccccc32)ccc1O (stereo not given) | -8.22% (inactive) |
| COc1ccccc1N=C(C)C1=C(O)COC1=O | 0.79% (inactive) |
| Cc1c(C(=O)N(Cc2ccccc2)Cc2cccnc2)cnn1-c1ccc(F)cc1 | 3.32% (inactive) |
| CC1CCN(C(=O)Cn2nnnc2CN2CCOCC2)CC1 | 0.88% (inactive) |
| COC(=O)c1ccc(NS(=O)(=O)c2cc3c4c(c2)C(C)C(=O)N4CCC3)cc1 (stereo not given) | 8.38% (inactive) |
| Fc1ccc(N2N=C(c3cccs3)CC2c2ccco2)c(F)c1 (stereo not given) | 51% (active) |
| CC(C)CN(CC(C)C)C(=O)CN1c2cccc3cccc(c23)S1(=O)=O | 4.17% (inactive) |
| Cc1cc(C)cc(Oc2c(C(F)(F)F)oc3cc(OCC(=O)O)ccc3c2=O)c1 | -4.44% (inactive) |
| Cc1ccc(S(=O)(=O)NCC(=O)N(CC(=O)NCC2CCCO2)c2cccc(F)c2)cc1 (stereo not given) | -1.1% (inactive) |
| Cc1cc(C)c(C)c(S(=O)(=O)N2CCN(C(=O)c3ccc4c(=O)n5c(nc4c3)CCC5)CC2)c1C | 0.83% (inactive) |
| CC(C)CN1CCNC(=O)C1CC(=O)N(C)CC1CCOCC1 (stereo not given) | -1.75% (inactive) |
| CC(=O)N1c2ccc(S(=O)(=O)N3CCCC(C(=O)NCc4ccc(Cl)cc4)C3)cc2CC1C (stereo not given) | 1.56% (inactive) |
| Nc1c(-c2cccc(Cl)c2)cnn1-c1cccc([N+](=O)[O-])c1 | -13% (inactive) |
| N#Cc1ccccc1CN1C(=O)S/C(=C/c2cccn2-c2cccc(C(=O)O)c2)C1=O | -18.8% (inactive) |
| O=C1CCCCN1CCCC(=O)N1CCCC(Nc2ccc(F)cc2)C1 (stereo not given) | -11.7% (inactive) |
| Cc1ccc(S(=O)(=O)N2CCC3(CC2)OCCO3)c(C)c1 | 7.32% (inactive) |
| CSCc1cc(N2CCOCC2)nc(SCc2ccc(Cl)cc2Cl)n1 | -1.6% (inactive) |
| CC1(c2nnc(Cc3ccccc3)o2)CC(c2ccccc2F)=NO1 (stereo not given) | -4.57% (inactive) |
| CN(C)CCCSc1ccccc1NC(=O)/C=C/c1ccccc1 | 10.4% (inactive) |
| CN(CC(=O)Nc1ccccc1Cl)C(=O)COc1cccc2c1OC(C)(C)C2 | -0.56% (inactive) |
| CC1=NN(C(N)=S)C(=O)C1N=Nc1cc(Cl)ccc1Cl (stereo not given) | 42% (active) |
| O=C(Nc1cccc2c1CCCC2)c1ccc(F)cc1 | 7.3% (inactive) |
